The source of these data is paper PMC12377326 (RSC Advances, 2025).

As usually defined, the IC50 is the midpoint of a concentration-inhibition curve. Lower therefore signals inhibition by little substance.

In assay [1] the target is T1, hCA IX (Homo sapiens, UniProt Q16790). Nature of the assay: biochemical. The note with it: stopped-flow CO2-hydrase assay.
A further assay addresses hCA I (Homo sapiens, UniProt P00915). As to the kind of experiment: hCA I counterscreen. It counts as biochemical. The settings on record: for S I = (IC50 hCA I, nM)/(IC50 hCA IX, nM): selectivity for CA IX over CA I. An outline of the steps:
(§1)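 Recombinant human enzymes, >95% pure: hCA I (Ala2–Phe261) for line 1 and hCA II (Ser2–Lys260) for line 2. Run under the same conditions as the hCA IX assay at 25 °C. IC50 is the mean ± SD, n = 3. Where solubility prevented a full titration, IC50 was extrapolated from the linear range of the curve. Selectivity index = IC50 (hCA I or hCA II, nM)/IC50 (hCA IX, nM).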
Background: A counterscreen serves to expose hits that act by an unwanted route or on another target.

The next assay concerns the target hCA II (Homo sapiens, UniProt P00918). As to the kind of experiment: hCA II counterscreen. The settings on record: for S II = (IC50 hCA II, nM)/(IC50 hCA IX, nM): selectivity for CA IX over CA II. It counts as biochemical. The gist of the method:
as §1

Assay [2] deals with T1, hCA IX. As to the kind of experiment: Steady-state CO2-hydrase enzyme kinetics. It counts as biochemical. The settings on record: Lineweaver–Burk and Michaelis–Menten plots; unchanged Km, reduced Vmax.

Where “and” joins values, the source holds several entries; their conditions need not be identical. Equal entries are not always repeated.

hCA I, sequence (P00915 2-261): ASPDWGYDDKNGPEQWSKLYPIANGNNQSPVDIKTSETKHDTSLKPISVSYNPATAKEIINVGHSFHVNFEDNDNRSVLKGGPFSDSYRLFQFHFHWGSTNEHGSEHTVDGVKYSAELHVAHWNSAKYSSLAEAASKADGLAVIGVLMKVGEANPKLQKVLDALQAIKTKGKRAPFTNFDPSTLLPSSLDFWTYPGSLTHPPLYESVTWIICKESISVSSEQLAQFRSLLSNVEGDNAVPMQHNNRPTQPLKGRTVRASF

In the case of `C=C[C@@]1(C)C=C2CC[C@@H]3[C@](C)(CCC[C@@]3(C)C(=O)O)[C@H]2CC1` [Pimaric acid, pimaric acid], the concentration for half-maximal inhibition (IC50) against hCA IX [1] (IC50 CA IX (printed in μM), mean ± SD) is 0.341 ± 0.0064 µM; on hCA IX [1] (IC50 hCA IX, pH 7.4, 25 °C, mean ± SD (n = 3)) it was 0.341 ± 0.00637 µM; against hCA I, 2700 ± 250 nM; against hCA II it was 1620 ± 130 nM. Also, the “S I = (IC50 hCA I, nM)/(IC50 hCA IX, nM)” value is 7.9 on hCA I and “≈ 8” at hCA I (listed as pimaric). The results for the “S II = (IC50 hCA II, nM)/(IC50 hCA IX, nM)” value (shortened to “S II =”) at hCA II and at hCA II (listed as pimaric) were 4.8 and “≈ 5”, respectively. For the same molecule, the mode of inhibition entry at hCA IX [2] is listed as “non-competitive”.

On to `CC(C)C1=CC[C@H]2C(=C1)CC[C@@H]1[C@]2(C)CCC[C@@]1(C)C(=O)O` [Levopimaric acid, levopimaric acid], for which, on hCA I, half-maximal inhibition (IC50) was put at 1500 ± 120 nM; the “S I = (IC50 hCA I, nM)/(IC50 hCA IX, nM)” value is 10 and 10.2. Besides, on hCA II, the concentration for half-maximal inhibition (IC50) came out at 680 ± 50 nM and the “S II =” value worked out at 4.6. For the same molecule, the mode of inhibition entry at hCA IX [2] was “non-competitive”.

As for `CC(C)C1=CC2=C(CC1)[C@@]1(C)CCC[C@@](C)(C(=O)O)[C@@H]1CC2` [Palustric acid, palustric acid], the values for the 50% inhibitory concentration (IC50) on hCA I and at hCA II were 2250 ± 200 nM and 1450 ± 120 nM, respectively. Moreover, the “S I = (IC50 hCA I, nM)/(IC50 hCA IX, nM)” value on hCA I is reported as 7.8; on hCA I (listed as palustric), “≈ 8”. The “S II =” value on hCA II was 5.0; on hCA II (listed as palustric), “≈ 5”. In addition, at hCA IX [2], the mode of inhibition result is given as “non-competitive”.
